Like-named read-outs stand apart in the source and are kept apart here. Marks after values point to notes of the source that are not given here.
What was measured:
[1] = format: in vivo, human
Summary of the method: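 Heparinised plasma was taken predose and at 0.5–48 h, spun within 30 min and stored at −70 °C. Parent and metabolite were measured by SPE LC–MS/MS; noncompartmental AUC, with ANOVA on log values giving geometric-mean ratio and 90% CI.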

[2] = healthy subjects, Apremilast 30 mg BID; cited from earlier work
[3] = Steady-state plasma pharmacokinetics of apremilast alone; format: in vivo, human; details: for CLss/F / Cmin: steady-state
Summary of the method: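 Test compound was given at 30 mg Q12h for 12 doses, with a single co-drug dose added on Day 8. Citrated plasma was sampled predose and at 0.5–12 h after the morning dose on Days 7 and 8, then assayed by liquid-liquid extraction LC–MS/MS. Noncompartmental AUC0–τ and Cmax were derived, with ANOVA on log values (treatment fixed, subject random), geometric-mean ratio with 90% CI, and Hodges–Lehmann tmax.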

P-glycoprotein (P-gp) [4] = details: read-out: IC50 (P-gp inhibition); in vitro, weak inhibitor; cited from earlier work
P-glycoprotein (P-gp) [5] = details: in vitro; cited from earlier work
[6] = tested on: breast cancer resistance protein (BCRP); details: stated in introduction, no reference given; cited from earlier work
[7] = tested on: organic anion transporter (OAT)1; details: stated in introduction, no reference given; cited from earlier work
OAT3 [8] = details: stated in introduction, no reference given; cited from earlier work
[9] = tested on: organic cation transporter (OCT)2; details: stated in introduction, no reference given; cited from earlier work
[10] = tested on: organic anion transporting polypeptide (OATP)1B1; details: stated in introduction, no reference given; cited from earlier work
OATP1B3 [11] = details: stated in introduction, no reference given; cited from earlier work
OAT3 [12] = details: stated in introduction, no reference given; cited from earlier work; remark: listed apart in the source
BCRP = details: in vitro, no reference printed, cited from earlier work
[13] = tested on: multidrug resistance protein (MRP)1; details: stated in introduction, no reference given; cited from earlier work
MRP2 = details: in vitro, no reference printed, cited from earlier work
MRP4 = details: stated in introduction, no reference given; cited from earlier work
OATP1B3 [14] = details: stated in introduction, no reference given; cited from earlier work; remark: listed apart in the source
OCT2 = details: stated in introduction, no reference given; cited from earlier work
OAT1 = details: read-out: IC50 (OAT1 inhibition); weak inhibitor; no reference given; cited from earlier work
OATP1B1 = details: read-out: IC50 (OATP1B1 inhibition); weak inhibitor; no reference given; cited from earlier work
MRP3 = details: read-out: IC50 (MRP3 inhibition); weak inhibitor; no reference given; cited from earlier work
[15] = cited from earlier work
[16] = no reference given, cited from earlier work; for Apparent clearance: prior studies
[17] = 7-OH MTX in plasma after MTX 10 mg oral + Apremilast 30 mg Q12H (Day 8), N = 1
[18] = 7-OH MTX in plasma after MTX 10 mg oral alone (Day 1), N = 1
[19] = 7-OH MTX in plasma after MTX 12.5 mg oral + Apremilast 30 mg Q12H (Day 8), N = 1
[20] = 7-OH MTX in plasma after MTX 12.5 mg oral alone (Day 1), N = 1
[21] = 7-OH MTX in plasma after MTX 17.5 mg oral + Apremilast 30 mg Q12H (Day 8), N = 1
[22] = 7-OH MTX in plasma after MTX 17.5 mg oral alone (Day 1), N = 1
[23] = 7-OH MTX in plasma, ANOVA, N = 15
[24] = 7-OH MTX in plasma, all dose groups, N = 15, acceptance range 80–125%
[25] = Apremilast 30 mg Q12H alone (Day 7), plasma, N = 15, arithmetic mean (SD)
[26] = both, human, plasma, oral, 30 mg

## CN(Cc1nc2c(N)nc(N)nc2[nH]c1=O)c1ccc(C(=O)N[C@@H](CCC(=O)O)C(=O)O)cc1 [7-OH MTX, 7-hydroxy methotrexate]
[1]; [17]
  AUC0–t: 620 ng·h/mL
  AUC0–∞: 650 ng·h/mL
  Cmax: 32.9 ng/mL
  t1/2: 10.9 h
  tmax: 6.00 h
[1]; [18]
  AUC0–t: 430 ng·h/mL
  AUC0–∞: 460 ng·h/mL
  Cmax: 21.0 ng/mL
  t1/2: 11.9 h
  tmax: 5.98 h
[1]; [19]
  AUC0–t: 1,670 hr ng/mL
  AUC0–∞: 1,820 hr ng/mL
  Cmax: 72.8 ng/mL
  t1/2: 12.0 h
  tmax: 6.00 h
[1]; [20]
  AUC0–t: 1,220 hr ng/mL
  AUC0–∞: 1,370 hr ng/mL
  Cmax: 52.8 ng/mL
  t1/2: 14.2 h
  tmax: 6.00 h
[1]; 7-OH MTX in plasma after MTX 15 mg oral alone (Day 1), N = 6, median (range)
  tmax: 7.52 (6.00–12.00) hr
[1]; [21]
  AUC0–t: 1,170 hr ng/mL
  AUC0–∞: 1,290 hr ng/mL
  Cmax: 48.9 ng/mL
  t1/2: 12.2 h
  tmax: 9.00 h
[1]; [22]
  AUC0–t: 1,170 hr ng/mL
  AUC0–∞: 1,300 hr ng/mL
  Cmax: 45.4 ng/mL
  t1/2: 13.0 h
  tmax: 6.00 h
[1]; 7-OH MTX in plasma after MTX 20 mg oral alone (Day 1), N = 6, median (range)
  tmax: 7.54 (5.95–9.00) hr
[1]; [23]
  Intra-subject CV% of AUC0–t: 19.89%
  Intra-subject CV% of AUC0–∞: 19.34%
  Intra-subject CV% of Cmax: 17.84%
[1]; 7-OH MTX in plasma, all dose groups, N = 15, Hodges–Lehmann
  tmax median difference (“MTX + Apremilast” − “MTX”): 0.005 ^c hr
[1]; [24]
  AUC0–t ratio of geometric means (“methotrexate + apremilast”/“methotrexate”): 98.59
  AUC0–∞ ratio of geometric means (“methotrexate + apremilast”/“methotrexate”): 98.24
  Cmax ratio of geometric means (“methotrexate + apremilast”/“methotrexate”): 104.01
[1]; 7-hydroxy methotrexate, methotrexate with versus without apremilast
  90% CI for Cmax, AUC0–t and AUC0–∞ versus FDA acceptance range of 80–125%: within the acceptance range for equivalency

## CCOc1cc(C(CS(C)(=O)=O)N2C(=O)c3cccc(NC(C)=O)c3C2=O)ccc1OC1OC(C(=O)O)C(O)C(O)C1O (centres unmarked) [M12]
[2]
  AUC relative to Apremilast: approximately 1.7 fold
  Cmax relative to Apremilast: ~1.25 fold

## CCOc1cc([C@@H](CS(C)(=O)=O)N2C(=O)c3cccc(NC(C)=O)c3C2=O)ccc1OC [APR, apremilast]
[3]; Apremilast 30 mg Q12H + MTX (Day 8), plasma, N = 13, arithmetic mean, excludes data with R^2 < 0.9
  CLss/F: 156 ^b (86.3) mL/min
[3]; Apremilast 30 mg Q12H + MTX (Day 8), plasma, N = 15, arithmetic mean (SD)
  Cmin: 242 (153) ng/mL
[3]; [25]
  CLss/F: 153 (78.6) mL/min
  Cmin: 248 (153) ng/mL
[3]; apremilast in plasma, 30 mg Q12H, N = 15, Hodges–Lehmann
  tmax median difference (“APR + MTX” − “APR”): 0 ^c hr
[3]; apremilast in plasma, 30 mg Q12H, N = 15, acceptance range 80–125%
  Cmax ratio of geometric means (“methotrexate + apremilast”/“apremilast”): 95.00
[3]; apremilast in plasma, 30 mg Q12H, acceptance range 80–125%
  AUC0–τ ratio of geometric means (“methotrexate + apremilast”/“apremilast”): 99.30
[3]; apremilast in plasma, ANOVA
  Intra-subject CV% of AUC0–τ: 9.66%
[3]; apremilast in plasma, ANOVA, N = 15
  Intra-subject CV% of Cmax: 12.07%
[3]; apremilast with versus without methotrexate
  90% CI for Cmax and AUCtau versus FDA acceptance range of 80–125%: within the acceptance range for equivalency
[3]; [26]
  AUC: 4110 ng·h/mL
  Cmax: 584 ng/mL
  tmax: 2 h
P-glycoprotein (P-gp) [4]
  IC50: > 50 µM
P-glycoprotein (P-gp) [5]
  Substrate of P-gp: substrate
[6]
  Substrate of BCRP: not a substrate
[7]
  Substrate of OAT1: not a substrate
OAT3 [8]
  Substrate of OAT3: not a substrate
[9]
  Substrate of OCT2: not a substrate
[10]
  Substrate of OATP1B1: not a substrate
OATP1B3 [11]
  Substrate of OATP1B3: not a substrate
OAT3 [12]
  Inhibition of OAT3: does not inhibit
BCRP; listed as Apremilast
  Inhibition of BCRP: does not inhibit
BCRP; listed as apremilast
  Inhibition of BCRP: not an inhibitor
[13]
  Inhibition of MRP1: does not inhibit
MRP2; listed as Apremilast
  Inhibition of MRP2: does not inhibit
MRP2; listed as apremilast
  Inhibition of MRP2: not an inhibitor
MRP4
  Inhibition of MRP4: does not inhibit
OATP1B3 [14]
  Inhibition of OATP1B3: does not inhibit
OCT2
  Inhibition of OCT2: does not inhibit
OAT1
  IC50: > 10 µM
OATP1B1
  IC50: > 10 µM
MRP3
  IC50: > 10 µM
[15]; in humans
  Oral bioavailability: ~73%
[15]; orally administered
  Excreted unchanged in urine: less than 3%
[16]; healthy volunteer studies, Apremilast administered BID
  Time by which steady-state is achieved: ≤ 36 h
[16]; in healthy subjects
  Apparent clearance: ~10 L/h
[16]; in patients
  Apparent clearance: 8.7 L/h

Source: article PMC4467241 (Clinical Pharmacology in Drug Development, 2014)
